Most compounds without a hit are left out; they make up all but 2.3% or so of the library.
Env fusion inh = blocks HIV Env-driven cell-cell fusion; AID 651610; actives 1.1% (n = 360,000); HeLa-JRFL Env/CEM21 cell fusion, luciferase; inhibition, % at 12.3 µM;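 active means mean replicate inhibition score of at least 50 and every replicate individually at or above 50; inconclusive means only one of the two criteria met; inactive means mean below 50 and not all replicates reaching 50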;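 further: 0% = plate neutral controls and 100% = maraviroc near 300 nM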
EWS-Fli inh = EWS/Fli transcriptional activity inhibition; actives 0.67% (n = 350,000); A673 NR0B1-luciferase reporter, viability-normalised; inhibition, % at 12.6 µM; AID 651661;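 active means mean inhibition of at least 50% after viability correction, with every replicate also passing that limit; inconclusive means mean reaches 50% but only one of two replicates passes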;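 further: firefly luciferase signal divided by Alamar Blue viability fluorescence both relative to DMSO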
FN deposition inh = fibronectin deposition inhibition | AH1F fibroblasts, Alexa488-fibronectin deposition fluorescence, overnight | inhibition, % at 12.6 µM | actives 0.086% (n = 350,000);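 active means mean inhibition across replicates of 30% or more, regardless of how many single replicates reach that level; inconclusive means mean under 30% yet at least half of replicates reach 30%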;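 further: positive control wells lacked labelled fibronectin entirely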
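Material: AH1F fibroblasts assembling fluorescent fibronectin matrix; amount: 10000 AH1F cells/well; medium: DMEM, 2% serum; reagent: Alexa488-fibronectin, 24 nM final in well; dosing: single compound dose, delivered by pin transfer; incubation: 1 h adhesion, overnight exposure; detection: fluorescence after three HBSS washes, excitation 485 nm, emission 525 nm; measure: fibronectin deposition inhibition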
PGC1a acetyl inh = lowers PGC1a acetylation signal in U2OS cells; AlphaScreen anti-acetyl-lysine; with virally co-expressed GCN5 acetyltransferase; inhibition, % at 15.6 µM; actives 0.17% (n = 350,000); AID 651687;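 active means every replicate shows inhibition of at least 40%; inconclusive means mean inhibition at least 40% but some replicate below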;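 further: 0% = neutral control wells and 100% = positive control wells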
CFTR F508del cor = CFTR F508del correction in bronchial cells; activity (quench increase), % at 7.58 µM; CFBE cells, YFP halide quenching; stimulated with forskolin plus potentiator P3; % fluorescence drop versus neutral controls; actives 0.36% (n = 350,000);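 active means mean added fluorescence quench of at least 8% versus neutral control, with both replicates also reaching 8%; inconclusive means only one of the mean or replicate conditions met; inactive means mean below 8% and not both replicates reaching 8%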;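 further: cells transiently co-express mutant CFTR-F508del with the halide-sensitive YFP; corrector assay measuring rescue of mutant channel to the surface after 24 h compound exposure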
PAX8 inh HTS = lowers PAX8-driven luciferase in RMG-I cells | RMG-I TPO-luciferase reporter, SteadyGlo, 24 h | inhibition, % at 12.6 µM | actives 1.2% (n = 360,000) | AID 652154;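 active means mean replicate inhibition at least 60% with every replicate also reaching 60%; inconclusive means only one of the two criteria is met; inactive means mean below 60% and not all replicates reaching 60%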;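 further: luciferase light reporting Pax8 driven TPO promoter activity; plate controls were median of neutral control wells for no effect and mitoxantrone controls for full effect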
Active calls of the source: *; ? = inconclusive; . = no result given; [ ] = another dose, or the depositor's remark.

SMILES | Env fusion inh | EWS-Fli inh | FN deposition inh | PGC1a acetyl inh | CFTR F508del cor | PAX8 inh HTS
OC[C@@H]1CN(Cc2ccccc2)C[C@H](n2cnc3c(NCc4ccc(F)cc4)ncnc32)O1 | -5 | -61 | -14 | ? | -1 | -16
CCOc1ccc(-c2nc(CSCC(=O)NC3CCN(Cc4ccccc4)CC3)c(C)o2)cc1 | -79 | 59* | 15 | . | -1 | 26
Cc1cccc(C)c1OCC(=O)OC/C(O)=C(\C#N)c1nc2ccccc2[nH]1 | . | 9 | -10 | -27 | 0 | 69*
COc1ccc(NC(=O)C(=O)NCC2CCCN2S(=O)(=O)c2cccs2)cc1 (stereo unspecified) | 83* | 48 | 12 | . | 17* | 35
CN1c2ccc(-c3ccc(C#N)cc3)cc2[C@@H]2[C@@H](CCN2S(=O)(=O)c2cccc(F)c2)[C@H]1CO | . | 9 | 25 | 7 | 2 | 11
Clc1ccc(CN(CC2CCCO2)C(c2cccs2)c2nnnn2C2CCCC2)cc1 (stereo unspecified) | 117* | . | 8 | -14 | . | 40
CN1C(=O)c2cc(NC(=O)Cc3cccs3)ccc2OC[C@H]2O[C@H](CC(=O)NCC3CC3)CC[C@H]21 | 11[16.7 µM] | 2 | 7 | 8 | -4 | -5
COc1ccc(Cn2nnnc2C(c2cc3cc(C)ccc3[nH]c2=O)N2CCOCC2)cc1 (stereo unspecified) | 67* | . | . | . | . | .
COc1ccc(S(=O)(=O)Nc2ccc3c(c2)C(=O)N([C@H](C)CO)C[C@@H](C)[C@H](CN(C)C(=O)Nc2ccccc2)OCCCC[C@@H](C)O3)cc1 | -66[16.7 µM] | 1 | -3 | -16 | 2 | 10
COc1ccc(OCC(=O)Nc2ccccc2-c2ccccc2)cc1 | -11 | 13 | . | -11 | . | 22
C[C@@H]1CN([C@H](C)CO)C(=O)Cc2cc(NC(=O)Nc3ccc(C(F)(F)F)cc3)ccc2O[C@@H]1CN(C)S(=O)(=O)c1ccc(Cl)cc1 | 0[16.7 µM] | -7 | . | 5 | -1 | .
O=C(CCCN1C(=O)/C(=C/c2cccs2)SC1=S)NNC(=O)c1ccccc1O | -12 | . | 6 | 8 | . | -4
CC(C)CC#Cc1cnc2c(c1)C(=O)N([C@H](C)CO)C[C@@H](C)[C@@H](CN(C)Cc1ccccc1C(=O)O)O2 | -13[16.7 µM] | 0 | -10 | 2 | -7 | .
Cc1cccc(NC(=O)C2CCN(S(=O)(=O)c3c(C)noc3/C=C/c3ccco3)CC2)n1 | 6 | . | 7 | . | . | 62*
C[C@@]12C(=O)Nc3ccccc3C(=O)N1[C@H]1c3cc(Br)ccc3OC[C@@H]1[C@@H]2c1ccccc1 | -103 | 56* | -1 | -3 | 0 | 20
O=C(Nc1ccc(F)cc1)NC1CCN(Cc2nnnn2Cc2ccco2)CC1 | 61* | . | . | 8 | . | .
C[C@@H]1CN([C@@H](C)CO)C(=O)c2cc(NC(=O)CCN3CCOCC3)ccc2O[C@H]1CN(C)Cc1ccc(Cl)c(Cl)c1 | -21[16.7 µM] | . | . | 3 | 8 | -2
C[C@@H]1CN([C@@H](C)CO)C(=O)c2cccc(NC(=O)c3ccncc3)c2O[C@@H]1CN(C)Cc1ccc(C(=O)Nc2ccccc2N)cc1 | -50[16.7 µM] | 45 | . | -1 | 1 | .
CC(Oc1ccccc1)C(=O)NNC(=O)c1ccccn1 (stereo unspecified) | . | 13 | 0 | -14 | 1 | 75*
Cc1ccccc1-c1nc(S(=O)(=O)c2ccccc2)c(NCCN2CCOCC2)o1 | 59* | 8 | 0 | 4 | 1 | 43
O=S1(=O)CCN(C(CO)c2ccccc2)CC1 (stereo unspecified) | -17 | 2 | 3 | -5 | 10* | 4
Nc1cc2sc(-c3ccc(C(=O)O)cc3)nc2cc1Cl | -26 | -17 | -5 | . | -1 | -24
O=C(CCc1ccccc1)NC(NC(=S)Nc1ccc(Br)cc1)C(Cl)(Cl)Cl (stereo unspecified) | . | 21 | . | -14 | 1 | .
C[C@@H]1CCCCO[C@H](CN(C)Cc2ccc(C(F)(F)F)cc2)[C@H](C)CN([C@H](C)CO)C(=O)c2cc(NC(=O)Nc3ccc(C(F)(F)F)cc3)ccc2O1 | 11[16.7 µM] | -13 | -6 | 8 | -3 | -9
COc1ccc(C(C)(O)c2nc(-c3ccc(F)cc3OC)cs2)cc1 (stereo unspecified) | 20 | 58* | 10 | . | -1 | 18
SMILES | Env fusion inh | EWS-Fli inh | FN deposition inh | PGC1a acetyl inh | CFTR F508del cor | PAX8 inh HTS
CCC(C)(C)C(=O)O[C@H]1C[C@@H](C)C=C2C=C[C@H](C)[C@H](CC[C@@H]3C[C@@H](O)CC(=O)O3)[C@H]21 | 67* | 41 | 6 | -15 | -2 | 10
O=C(N/N=C\c1cc(Br)ccc1O)c1ccc(S(=O)(=O)N2CCCCC2)cc1 | . | 6 | 8 | . | 17* | 11
COc1cc(C(=O)N/N=c2/sc3ccccc3n2C)cc(OC)c1OC | -1 | 8 | 15 | -9 | . | 24
C[C@@H]1CN([C@@H](C)CO)C(=O)c2cc(NC(=O)C3CCCCC3)ccc2O[C@H]1CN(C)Cc1ccc(-c2ccccc2)cc1 | . | 8 | 30* | -10 | -4 | .
Cc1ccc(C2=NOC(=O)/C2=C\C=C\c2ccccc2)cc1 | -60 | 54* | 0 | -5 | -6 | 19
NNC(=O)c1nn(-c2ccc(Cl)cc2)cc1O | -27 | -9 | 1 | -3 | -33 | 72*
O=c1cnc2ccccc2n1CC1CCCCC1 | . | -11 | . | . | 8.6* | .
O=C(C[C@H]1C[C@@H]2c3cc(NC(=O)NC4CCCCC4)ccc3O[C@@H]2[C@H](CO)O1)NCc1ccccn1 | -11[16.7 µM] | -3 | . | -2 | 1 | -2
CSc1ncccc1C(=O)OCC(=O)Nc1ccc(C)c(S(=O)(=O)N2CCOCC2)c1 | 76* | 4 | -3 | -8 | -8 | -1
C[C@H](CO)N1C[C@H](C)[C@@H](CN(C)S(=O)(=O)c2cn(C)cn2)Oc2ccc(NS(=O)(=O)c3ccc(Cl)cc3)cc2CC1=O | -4[16.7 µM] | -6 | . | 10 | 1 | .
C[C@@H]1CN([C@@H](C)CO)C(=O)Cc2cc(NC(=O)Nc3cccc4ccccc34)ccc2O[C@H]1CN(C)Cc1ccncc1 | -3[16.7 µM] | . | . | -2 | 1 | 14
